Screening data deposited in PubChem BioAssay by Broad Institute.
Cneo AK release – Cryptococcus neoformans cell lysis inducers, primary screen, AK release luminescence, single concentration. C. neoformans lysis, adenylate kinase release luminescence, 4 h; normalised: neutral wells 0, clomiphene wells 100. lysis activity, % at 15 µM. actives 0.2% (n = 360,000). AID 651654, 2012;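 active means mean lysis activity across replicates of at least 80%, whatever share of replicates individually reach that level; inactive means mean lysis activity below 80%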
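Material: C. neoformans cells | Amount: Yeast cell density of 5 × 10^6 cells/mL | Medium: Fresh YPD growth medium | Dosing: Single dose | Times: Static 4 h at 37 °C with compound, 1 h detection | Detection: AK luminescence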
PglD DTNB – C. jejuni PglD acetyltransferase inhibitors, primary screen, biochemical, DTNB colorimetric, single point; UDP-N-acetylbacillosamine N-acetyltransferase PglD (Campylobacter jejuni); actives 0.098% (n = 360,000); purified PglD enzyme, DTNB colorimetric CoA detection; inhibition, % at 12.5 µM; in the data active means inhibition above about 16%, passing the limit was not always enough; inconclusive means no clear call, values can overlap the other calls
miR-122 sensor – miR-122 Renilla sensor signal increase in Huh7, primary screen, miR-122 inhibitor project, cell-based, single point, plate reader; activation (reporter increase), % at 12.5 µM; actives 0.3% (n = 340,000); Huh7 miR-122 Renilla luciferase sensor, 48 h; neutral wells = 0, positive control = 100;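 active means mean replicate activation score at least 90 and every replicate individually at or above 90; inconclusive means only one of the two criteria met; inactive means neither criterion met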;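 further: higher luciferase means less miR-122 activity so hits act as miR-122 inhibitors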
PvdQ acylase – P. aeruginosa PvdQ acylase inhibitors, primary screen, biochemical, fluorescence, plate reader and imaging, single point | inhibition, % at 10 µM | PvdQ acylase [Pseudomonas aeruginosa LESB58] | actives 0.063% (n = 340,000) | AID 488965, 2010 | purified PvdQ acylase; in the data active means inhibition above about 30%, passing the limit was not always enough; inconclusive means no clear call, values can overlap the other calls;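 further: 0% = vehicle neutral wells and 100% = reference inhibitor wells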
PDI turbidity – inhibitors of human PDI, primary screen, biochemical, turbidity, single point, plate reader; actives 0.052% (n = 350,000); inhibition, % at 10 µM; Protein disulfide-isomerase (Homo sapiens), P07237; AID 588391, 2011; PDI insulin aggregation turbidity, A650, 90 min;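 active means mean inhibition across replicates of 30% or more, whatever share of single replicates reach that level; inconclusive means mean inhibition below 30% while every single replicate reaches 30%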
Target sequence (P07237 whole entry, looked up): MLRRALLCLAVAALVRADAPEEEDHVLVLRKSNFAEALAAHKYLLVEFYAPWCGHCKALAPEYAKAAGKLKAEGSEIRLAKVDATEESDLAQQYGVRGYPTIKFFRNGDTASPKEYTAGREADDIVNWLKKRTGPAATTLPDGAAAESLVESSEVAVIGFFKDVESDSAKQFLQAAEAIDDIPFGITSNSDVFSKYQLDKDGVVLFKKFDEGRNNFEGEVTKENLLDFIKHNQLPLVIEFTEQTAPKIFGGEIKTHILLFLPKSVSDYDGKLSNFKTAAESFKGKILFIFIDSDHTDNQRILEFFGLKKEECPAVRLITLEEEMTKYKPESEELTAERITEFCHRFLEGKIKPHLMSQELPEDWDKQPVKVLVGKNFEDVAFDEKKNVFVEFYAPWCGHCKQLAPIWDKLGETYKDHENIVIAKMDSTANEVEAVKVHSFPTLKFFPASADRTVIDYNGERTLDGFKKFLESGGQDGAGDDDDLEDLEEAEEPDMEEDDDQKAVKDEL
ERp5 inh – inhibitors of ERp5-driven insulin aggregation, primary screen, biochemical, turbidity, absorbance 650 nm, single point; inhibition, % at 9.99 µM; 90 min; actives 0.05% (n = 350,000); AID 651711, 2012;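 active means mean replicate inhibition above about 25%, with every replicate also reaching it, limit read from the data, passing the limit was not always enough; inconclusive means only one of those two criteria met; inactive means neither criterion met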
* marks the source's active call; other numbers are inactive results; ? = inconclusive; · = not tested or not shown; ! = a repeat was not active; [ ] = dose if it differs, or a comment. Hits are enriched below; roughly 0.58% of the tested compounds scored in any of these assays.

SMILES	Cneo AK release	PglD DTNB	miR-122 sensor	PvdQ acylase	PDI turbidity	ERp5 inh
C[C@H]1CN([C@@H](C)CO)C(=O)c2cc(NC(=O)Cc3cn(C)c4ccccc34)ccc2O[C@@H]1CN(C)C(=O)Nc1ccc(F)cc1	-2.8	1.3	-0.7[16.7 µM]	·	·	9.2
COc1ccc(Nc2cc(C)nc3nc(C)nn23)c(OC)c1	1.4	-1.9	-1.6	5.2	·	-0.6
COc1ccc(NS(=O)(=O)c2cc(OC)ccc2OC)cc1	-2.7	5.5	?	-7.2	11.0	6.6
COc1ccc(NC(=O)Nc2cccc3c2O[C@H](CN(C)Cc2ccncc2)[C@H](C)CN([C@@H](C)CO)C3=O)cc1	52.9	22.0*	3.7[16.7 µM]	·	·	2.6
C[C@H]1CN([C@@H](C)CO)C(=O)c2cc(NS(=O)(=O)c3ccccc3)ccc2O[C@H]1CN(C)C(=O)NC1CCCCC1	-1.1	-1.0	-5.8[16.7 µM]	·	·	6.9
C[C@H]1CN([C@@H](C)CO)C(=O)Cc2cc(NC(=O)CCCCCC(=O)Nc3ccccc3N)ccc2O[C@H]1CN(C)S(=O)(=O)c1ccccc1	-1.6	-2.0	-15.4[16.7 µM]	·	·	-1.2
C[C@@H]1CN([C@H](C)CO)C(=O)c2cc(N(C)C)ccc2O[C@@H](C)CCCCO[C@@H]1CN(C)C(=O)CCC(F)(F)F	3.0	3.6	-3.9[16.7 µM]	·	·	-6.6
COc1ccc(C(=O)O)cc1S(=O)(=O)Nc1ccc(C)cc1	·	·	·	-5.2	-0.3	-0.9
Cc1cc(NC(=O)c2cc(Cl)ccc2Cl)no1	-0.5	-2.6	-3.5	74.6*	-2.6	·
COc1ccc(NC(=O)Nc2cccc3c2O[C@H](CN(C)C(=O)Nc2ccccc2)[C@H](C)CN([C@@H](C)CO)C3=O)cc1	-0.6	0.2	-0.8[16.7 µM]	·	·	0.5
O=C1Nc2ccc(S(=O)(=O)NCCC3=CCCCC3)c3cccc1c23	-12.4	2.9	116.7*	-17.6	-0.7	·
O=C(C[C@@H]1C[C@H]2c3cc(NS(=O)(=O)c4ccc(F)cc4)ccc3O[C@H]2[C@H](CO)O1)NCc1ccc(-c2ccccc2)cc1	-34.4	-0.2	111.0*[16.7 µM]	·	·	-0.3
C[C@H]1CN([C@@H](C)CO)C(=O)c2cccc(NS(=O)(=O)c3ccc(F)cc3)c2O[C@H]1CN(C)Cc1ccncc1	-0.4	1.8	-1.0[16.7 µM]	·	·	-3.6
C[C@@H]1CN([C@@H](C)CO)C(=O)c2cc(NS(C)(=O)=O)ccc2O[C@@H](C)CCCCO[C@H]1CN(C)C(=O)NC1CCCCC1	·	·	·	·	·	-5.3
O=S(=O)(c1ccccc1)N1C[C@H]2[C@@H](c3ccccc31)[C@@H](CO)N2Cc1ccc2c(c1)OCO2	-2.8	5.9	140.0*[16.7 µM]	·	·	0.3
COc1cccc(-c2ccc3c(c2)[C@H]2[C@H](CCN2C(=O)c2ccccc2F)[C@@H](CO)N3C)c1	3.6	-1.9	4.0[16.7 µM]	·	·	3.9
CCCC(=O)Nc1ccc2c(c1)C(=O)N(C)C[C@@H](OC)[C@H](C)CN(C(=O)CC1CC1)[C@@H](C)CO2	1.5	-2.6	·	·	·	-6.1
C/C=C/c1ccc([C@@H]2[C@@H](CO)N(C(C)=O)C23CN(C(=O)c2ccc(F)cc2)C3)cc1	·	·	·	·	·	3.5
Cc1ccccc1NS(=O)(=O)c1cc(C(=O)NCc2ccco2)ccc1C	-1.8	1.1	70.8	5.5	-3.0	·
Cc1noc(C)c1S(=O)(=O)Nc1ccc2c(c1)C(=O)N([C@@H](C)CO)C[C@@H](C)[C@H](CN(C)S(=O)(=O)c1cccs1)O2	-0.3	3.4	0.2[16.7 µM]	·	·	-1.6
COc1ccccc1CNC(=O)C[C@H]1CC[C@@H]2[C@H](COC[C@@H](O)CN2Cc2cccc(-c3ccncc3)c2)O1	-1.1	-0.3	2.1[16.7 µM]	·	·	3.5
COc1ccccc1NS(=O)(=O)c1cc(NC(=O)CCC(=O)c2cccs2)ccc1Cl	3.3	3.9	107.7*	-3.9	-0.6	7.0
COc1ccc(C(CC(=O)N2CCCC(C)C2)c2c(OC)cc(OC)c3c(-c4ccccc4)cc(=O)oc23)cc1 (configuration not stated)	-4.6	-2.0	92.1*	-14.2	2.9	3.7
C[C@@H]1CN([C@H](C)CO)C(=O)c2cccc(NS(=O)(=O)c3ccccc3)c2O[C@H]1CN(C)Cc1ccc(Cl)c(Cl)c1	-9.0	0.4	23.7[16.7 µM]	·	·	-2.0
CC(=O)Nc1ccc(NC(=O)CSc2nc(=O)n3cccc(C)c3n2)cc1	·	·	·	3.4	32.3*	8.3
SMILES	Cneo AK release	PglD DTNB	miR-122 sensor	PvdQ acylase	PDI turbidity	ERp5 inh
Fc1ccc(-n2nnc(-c3nccs3)n2)cc1	-4.5	-0.6	136.3*	17.2	0.6	0.9
COc1ccccc1NC(=S)NC1CCCCC1	4.9	1.5	9.2	2.4	-0.1	·
O=C(COC(=O)/C=C/c1cccc(Br)c1)NC1CCCCCC1	0.9	2.7	-4.5	42.1*	-13.1	-7.2
CN1c2ccc(Br)cc2[C@H]2[C@H](CCN2C(=O)Cc2cccnc2)[C@@H]1CO	4.3	1.2	3.7[16.7 µM]	·	·	-8.0
Cc1ccc(S(=O)(=O)Nc2ccc3c(c2)C(=O)N([C@H](C)CO)C[C@@H](C)[C@H](CN(C)Cc2ccc(C(=O)Nc4ccccc4N)cc2)O3)cc1	·	·	·	·	·	2.2
Cc1ccc(S(=O)(=O)N(C)C[C@H]2Oc3ccc(NS(=O)(=O)c4ccc(F)cc4)cc3C(=O)N([C@H](C)CO)C[C@@H]2C)cc1	0.2	2.5	-2.6[16.7 µM]	·	·	·
COc1ccc(NC(=O)N(C)C[C@H]2Oc3c(NS(C)(=O)=O)cccc3C(=O)N([C@@H](C)CO)C[C@H]2C)cc1	-2.1	3.1	-1.5[16.7 µM]	·	·	-3.7
Fc1ccccc1CNC(=S)NCc1ccc(Cl)cc1	194.2*	0.1	·	2.1	-2.4	-0.6
O=C(C[C@@H]1CC[C@H]2[C@@H](COC[C@H](O)CN2Cc2ccccc2F)O1)NC1CCC1	97.2*	19.1	6.6[16.7 µM]	·	·	·
CCCNC(=O)[C@H]1[C@H](CO)[C@H]2Cn3c(cccc3=O)[C@@H]1N2C(=O)Nc1cc(F)ccc1F	87.8*	0.6	-2.3[16.7 µM]	·	·	·
Cc1ccccc1NS(=O)(=O)c1cc(C(=O)N2CCc3ccccc3C2)ccc1C	·	·	177.0*	1.7	14.5	·
C[C@@H]1CN([C@@H](C)CO)C(=O)c2cc(NC(=O)Nc3ccc(C(F)(F)F)cc3)ccc2O[C@H]1CN(C)S(=O)(=O)c1cccs1	·	·	6.4[16.7 µM]	·	·	·
CN(Cc1ccccc1)c1ncnc2ccc(Br)cc12	-4.7	-1.2	-5.4	97.5*	-6.2	·
CN1CCN(C(=O)C[C@@H]2C=C[C@@H](NC(=O)Nc3ccccc3F)[C@H](CO)O2)CC1	-16.8	7.5	·	·	·	-13.1
CC(C)CC#Cc1cnc2c(c1)C(=O)N([C@H](C)CO)C[C@@H](C)[C@H](CN(C)Cc1ccccn1)O2	3.5	-2.5	2.8[16.7 µM]	·	·	-1.3
O=C(C[C@@H]1CC[C@H](NC(=O)Cc2ccccn2)[C@@H](CO)O1)NCCc1ccccc1	95.2*	-0.7	·	·	·	-0.4
O=S(=O)(c1cc(F)ccc1F)N1CCN(c2ncccn2)CC1	2.0	-3.2	·	2.0	34.1*	-1.9
CC(C)CC#Cc1cnc2c(c1)C(=O)N([C@@H](C)CO)C[C@@H](C)[C@@H](CN(C)C(=O)c1cccc(F)c1)O2	100.5*	1.8	4.1[16.7 µM]	·	·	-0.8
CCCNC(=O)N(C)C[C@H]1Oc2ncc(C3=CCCC3)cc2C(=O)N([C@@H](C)CO)C[C@@H]1C	43.0	1.2	21.6[16.7 µM]	·	·	-2.2
